Shown are actives, neighbours in structure and some others; about 1.8% of the full set was active somewhere.
M4 antag: antagonists of human muscarinic M4 receptor (CHRM4). AID 624125. inhibition, % at 3 µM. actives 0.73% (n = 360,000). P08173. CHO-hM4 cells, ACh EC80, Fluo-8 calcium fluorescence;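 active = inhibition above its plate's cutoff, the mean inhibition of sample wells plus 3 SD, cut at about 27% in these data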;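 also: 0% = acetylcholine EC80 with DMSO and 100% = DMSO without agonist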
CHRM5 PAM: CHRM5 positive allosteric modulation; P08912; activation, % at 3 µM; AID 624038; CHO-K1 hM5, Fluo-8 calcium, ACh EC20 PAM; 0% = ACh EC20, 100% = ACh EC100; actives 0.3% (n = 360,000);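 active = activation above the run cutoff, the mean activation of all test compounds plus 3 SD, cut at about 18% in these data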
Target sequence (P08912 whole entry, looked up): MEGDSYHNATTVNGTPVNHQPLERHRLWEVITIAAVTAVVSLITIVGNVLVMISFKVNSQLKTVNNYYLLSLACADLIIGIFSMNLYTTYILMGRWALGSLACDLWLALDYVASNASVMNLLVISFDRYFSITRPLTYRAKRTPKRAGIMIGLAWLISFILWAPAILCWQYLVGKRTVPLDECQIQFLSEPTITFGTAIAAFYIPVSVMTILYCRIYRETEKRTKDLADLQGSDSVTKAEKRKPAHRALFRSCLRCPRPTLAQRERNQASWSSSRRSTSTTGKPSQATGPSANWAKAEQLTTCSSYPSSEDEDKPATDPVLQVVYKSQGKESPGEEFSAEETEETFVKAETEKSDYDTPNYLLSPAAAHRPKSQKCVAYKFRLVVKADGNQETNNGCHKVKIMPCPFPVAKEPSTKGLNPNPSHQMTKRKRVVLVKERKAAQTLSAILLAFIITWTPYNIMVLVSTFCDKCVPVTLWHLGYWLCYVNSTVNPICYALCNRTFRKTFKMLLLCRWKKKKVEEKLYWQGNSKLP
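Assay system: CHO-K1 hM5 cells. Also added: acetylcholine at EC20 concentration, added after compound. Dosing: 3 µM, single dose. Times: compound preincubation 140 s before EC20 acetylcholine addition. Signal: Fluo-8 calcium fluorescence. Measure: % activation relative to EC20 and EC100 ACh responses. Repeats: singlicate, one well per test compound.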
M5 antag: blocks acetylcholine activation of human M5 receptor. P08912. CHO-hM5 cells, Fluo-8 calcium fluorescence, ACh EC80. inhibition, % at 3 µM. actives 0.59% (n = 360,000). AID 624040;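 active = inhibition above a per-plate cutoff, the mean of that plate's test compounds plus 3 SD, cut at about 27% in these data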;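 also: 0% = acetylcholine EC80 with DMSO and 100% = DMSO without agonist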
M4 ag: agonists of human muscarinic M4 receptor (CHRM4). P08173. CHO-K1 hM4/Gqi5, Fluo-8 calcium fluorescence; vehicle 0%, full acetylcholine response 100%. activation, % at 3 µM. actives 0.14% (n = 360,000). AID 624127;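 active = activation above the run mean over all test wells plus 3 SD, cut at about 32% in these data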;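 also: peak over basal fluorescence ratio per well then scaled between controls; 0% = DMSO wells and 100% = acetylcholine at EC100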
M5 ag: CHRM5 agonism in calcium assay; CHO-K1 hM5 cells, Fluo-8 calcium fluorescence; 0% DMSO wells, 100% maximal acetylcholine response; activation, % at 3 µM; actives 0.19% (n = 360,000); AID 624037; P08912;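 active = activation above the run's mean over test compounds plus 3 SD, cut at about 23% in these data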;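 also: signal is peak over basal fluorescence ratio across the kinetic read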
CHRM4 PAM: CHRM4 positive allosteric modulation | activation, % at 3 µM | AID 624126 | actives 0.4% (n = 360,000) | CHO-K1 hM4/Gqi5, Fluo-8 calcium fluorescence, ACh EC20; 0% = ACh EC20, 100% = maximal ACh | P08173;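 active = activation above its plate's cutoff, the mean activation of sample wells plus 3 SD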
Numbers without * were called inactive; ! = not active in a repeat.

Results for COc1cc(Br)cc(CN2CCN(C)CC2)c1O ?
M4 antag: 41*; CHRM5 PAM: -20; M5 antag: 10; M4 ag: 1; M5 ag: -6; CHRM4 PAM: -14

How did CCC1(C2=NCCN2)Cc2ccccc2O1 (stereo unspecified) do in these assays?
M4 antag: 2; CHRM5 PAM: -2; M5 antag: -2; M4 ag: 0; M5 ag: -1; CHRM4 PAM: 1

How did Oc1c(Cl)cccc1Cc1cc(Cl)cc(Cl)c1O do in these assays?
M4 antag: 10; CHRM5 PAM: -24; M5 antag: 30*; M4 ag: 10; M5 ag: 4; CHRM4 PAM: -3

What do the screens show for `CCN1C[C@]2(COC(=O)c3ccccc3N)CC[C@H](OC)C34[C@@H]5C[C@H]6[C@H](OC)[C@@H]5[C@](O)(C[C@@H]6OC)[C@@](O)([C@H]13)[C@@H](OC)[C@@H]42`?
M4 antag: -17; CHRM5 PAM: -1; M5 antag: -3; M4 ag: 2; M5 ag: -4; CHRM4 PAM: -3

Results for C=CCn1c(O)c(C(CC)=Nc2ccccc2NC(C)=O)c(=O)[nH]c1=O ?
M4 antag: 12; CHRM5 PAM: 2; M5 antag: -7; M4 ag: 1; M5 ag: -1; CHRM4 PAM: 28*

What do the screens show for `CC1c2ccccc2-n2nncc2CN1C` (stereo unspecified)?
M4 antag: -9; CHRM5 PAM: 0; M5 antag: -2; M4 ag: 1; M5 ag: 0; CHRM4 PAM: 1

What do the screens show for `Cc1ccc2c(c1N)C(=O)c1ccccc1C2=O`?
M4 antag: 14; CHRM5 PAM: -12; M5 antag: 28*; M4 ag: 14; M5 ag: 5; CHRM4 PAM: -2

How did CC1=C[C@@H]2c3cccc4[nH]cc(c34)C[C@H]2N(C)C1 do in these assays?
M4 antag: 57*; CHRM5 PAM: -14; M5 antag: 2; M4 ag: 2; M5 ag: -7; CHRM4 PAM: -16

Results for C[n+]1ccc(-c2cc[n+](C)cc2)cc1 ?
M4 antag: 0; CHRM5 PAM: -1; M5 antag: -3; M4 ag: 0; M5 ag: 61*!; CHRM4 PAM: 2

Results for CCN1/C(=C/C=C/C2=[N+](CC)c3ccccc3C2(C)C)C(C)(C)c2ccccc21 ?
M4 antag: 95*; CHRM5 PAM: -24; M5 antag: 97*; M4 ag: 365*; M5 ag: 501*; CHRM4 PAM: -14

What do the screens show for `COc1ccc2nc(-c3ccc(CN4CCC(n5c(=O)[nH]c6ccccc65)CC4)cc3)c(-c3ccccc3)nc2c1`?
M4 antag: 12; CHRM5 PAM: -20; M5 antag: 18; M4 ag: 10; M5 ag: 21; CHRM4 PAM: -9

How did O=C1NCN(c2ccccc2)C12CCNCC2 do in these assays?
M4 antag: -5; CHRM5 PAM: 0; M5 antag: -1; M4 ag: 1; M5 ag: -4; CHRM4 PAM: 10

What do the screens show for `C[C@]12CCC(=O)C(O)=C1CC[C@@H]1[C@@H]2CC[C@]2(C)C(=O)CC[C@@H]12`?
M4 antag: -19; CHRM5 PAM: -10; M5 antag: 5; M4 ag: 10; M5 ag: 2; CHRM4 PAM: -8

How did O=C(c1ccc(Cl)cc1)C1CCCN(Cc2cccc3cccnc23)C1 (stereo unspecified) do in these assays?
M4 antag: 12; CHRM5 PAM: -15; M5 antag: 23; M4 ag: 18; M5 ag: -10; CHRM4 PAM: -24

How did Cc1ccc(C[n+]2c(-c3ccc(C)cc3)cc(-c3ccc(C)cc3)cc2-c2ccc(C)cc2)cc1 do in these assays?
M4 antag: 21; CHRM5 PAM: -29; M5 antag: 37*; M4 ag: 19; M5 ag: 3; CHRM4 PAM: -3

Results for Cc1cc(OCC(=O)N2CCC(C(=O)O)(c3ccccc3)CC2)c2c(C)c(C)c(=O)oc2c1 ?
M4 antag: 76*; CHRM5 PAM: -2; M5 antag: 2; M4 ag: 0; M5 ag: 2; CHRM4 PAM: -16

What do the screens show for `CCc1ccc(N2C(=O)NC(=O)/C(=C\c3cc(C)n(-c4cc(C(=O)O)cc(C(=O)O)c4)c3C)C2=O)cc1`?
M4 antag: -14; CHRM5 PAM: 6; M5 antag: -3; M4 ag: 2; M5 ag: -1; CHRM4 PAM: 18*

Results for C=C1N2CCC(CC2)C1(O)c1ccc(C)c(C)c1 (stereo unspecified) ?
M4 antag: 5; CHRM5 PAM: -55; M5 antag: 33*; M4 ag: 1; M5 ag: -13; CHRM4 PAM: -7

Results for CCCCCCC(=O)c1c(O)n(-c2ccccc2OC)c(=O)[nH]c1=O ?
M4 antag: -2; CHRM5 PAM: 1; M5 antag: -5; M4 ag: 0; M5 ag: -2; CHRM4 PAM: 0

Results for N#CC1=C(N)Oc2c(c(=O)oc3ccccc23)C1c1cccnc1 (stereo unspecified) ?
M4 antag: 0; CHRM5 PAM: 20*; M5 antag: -11; M4 ag: -1; M5 ag: -3; CHRM4 PAM: 13

Results for CCOc1ccc(NC2=NCCCS2)cc1 ?
M4 antag: 11; CHRM5 PAM: -1; M5 antag: 5; M4 ag: -1; M5 ag: -4; CHRM4 PAM: -7

Results for CN(C)c1ccc(/C=C/[N+](=O)[O-])cc1 ?
M4 antag: 11; CHRM5 PAM: -8; M5 antag: 55*; M4 ag: 10; M5 ag: 35*; CHRM4 PAM: 1

How did COC(=O)C1=C(c2ccc(C(C)=O)cc2)C[C@@H]2CC[C@H]1N2C(=O)NCCCOC(C)C do in these assays?
M4 antag: -14; CHRM5 PAM: 2; M5 antag: -1; M4 ag: 1; M5 ag: 2; CHRM4 PAM: 13

How did O=C(COc1ccc(Cl)cc1)NC1CN2CCC1CC2 (stereo unspecified) do in these assays?
M4 antag: 12; CHRM5 PAM: -23; M5 antag: 38*; M4 ag: 1; M5 ag: -9; CHRM4 PAM: -7

Results for CCOC(C(=O)OCC(O)CN(CC)CC)(c1ccccc1)c1ccccc1 (stereo unspecified) ?
M4 antag: 8; CHRM5 PAM: -10; M5 antag: -1; M4 ag: 1; M5 ag: -13; CHRM4 PAM: -3

Compound activity as filed in PubChem BioAssay.
